Assay results gathered from unrelated publications.
Compare with care: the assays were run in different laboratories.
RAF1: RAF proto-oncogene serine/threonine-protein kinase (RAF1, Homo sapiens, UniProt P04049)
RAF1 Y340D/Y341D: RAF proto-oncogene serine/threonine-protein kinase (RAF1, Homo sapiens, UniProt P04049, Y340D/Y341D)

CC(=O)N1CCC(c2ccc(C(=O)NC(=N)N)cc2C(F)(F)F)CC1  remaining binding (RAF1; cell-free assay; competition with immobilised ligand; 1 µM): 100%
Cc1ccc(NC(=O)c2ccc(C)c(C(F)(F)F)c2)cc1C#Cc1nn(C2CCC(O)CC2)c2ncnc(N)c12 (stereo not drawn)  remaining signal (RAF1; cell-free assay; 10 µM): 24%
C[C@@H]1CN(c2cc(-c3nn(C)c4ccc(OC5(C)CC5)cc34)ncn2)C[C@H](C)O1  remaining binding (RAF1; cell-free assay; competition with immobilised ligand; 1 µM): 100%
N#CCCc1ccc2c(c1)-c1[nH]c3ccc([N+](=O)[O-])cc3c1CC(=O)N2  remaining signal (RAF1; cell-free assay; 0.5 µM): 104%
CCN(CC)CCNC(=O)c1c(C)[nH]c(/C=C2\C(=O)Nc3ccc(F)cc32)c1C  remaining activity (RAF1; enzyme activity; inhibitor; 0.1 µM): 95%
C[C@@H]1CCN(C(=O)CC#N)C[C@@H]1N(C)c1ncnc2[nH]ccc12  remaining signal (RAF1; cell-free assay; inhibitor; 0.5 µM): 95.5%
Cc1ccc(C(=O)Nc2ccc(CN3CCN(C)CC3)c(C(F)(F)F)c2)cc1C#Cc1cnc2cccnn12  remaining activity (RAF1; enzyme activity; inhibitor; 23.5 nM): 61%
Nc1cnc(N2CCc3cc(S(=O)(=O)Nc4c(F)cc(Cl)cc4F)cc(N4CCCC4=O)c32)nc1  remaining binding (RAF1; cell-free assay; competition with immobilised ligand; 1 µM): 79%
CN(C)C1CCN(CC#Cc2nn(C3CCCC3)c3nc(NCc4ccccc4)ncc23)C1 (stereo not drawn)  inhibition (RAF1 Y340D/Y341D; enzyme activity; inhibitor; FRET; 1 µM): -4%
CN1CC(Oc2cnc(C#N)cc2-c2ccn3nc(NC(=O)C4CC4)cc3c2)C1  inhibition (RAF1; enzyme activity; inhibitor; 1 µM): 2%
O=C(O)c1cc(-c2ccc(C3CCNCC3)cc2)c2ccc(-c3ccc(C(F)(F)F)cc3)cc2c1  remaining binding (RAF1; cell-free assay; competition with immobilised ligand; 1 µM): 70%
O=C(CSc1nc2nccnc2c(=O)n1CCc1ccccc1)Nc1nccs1  inhibition (RAF1 Y340D/Y341D; enzyme activity; inhibitor; 10 µM): 3%
CCOc1cc(-c2nncn2C)ccc1Nc1ncc2cc(C)nc(NCC(C)(C)C)c2n1  inhibition (RAF1 Y340D/Y341D; cell-free assay; TR-FRET; 1 µM): ≤ 15%
Cc1cc(NC(=O)c2cccc3cc(-c4cccc5[nH]nc(N)c45)ccc23)ccc1F  activity vs control (RAF1; enzyme activity; inhibitor; 0.1 µM): 97%
C[C@H](NC(=O)c1cnc2n1[C@](C)(Cc1ccc(C#N)cc1)C(=O)N2c1cc(Cl)c(F)c(Cl)c1)C(=O)NC1(c2ccccn2)CC1  remaining binding (RAF1; cell-free assay; competition with immobilised ligand; 1 µM): 100%
Cc1[nH]c(/C=C2\C(=O)Nc3ccc(F)cc32)c(C)c1C(=O)N[C@H]1CCN(C(=O)N(C)C)C1  remaining activity (RAF1; enzyme activity; inhibitor; 0.1 µM): 118%
CCS(=O)(=O)c1cc2cc(C[C@](O)(CC(C)(C)c3ccc(F)cc3C(N)=O)C(F)(F)F)[nH]c2cn1  remaining binding (RAF1; cell-free assay; competition with immobilised ligand; 1 µM): 83%
CNCc1ccc(-c2cc(-c3nc(-c4ccc(S(=O)(=O)C(C)C)cc4)cnc3N)on2)cc1  inhibition (RAF1; enzyme activity; inhibitor; 2 µM): 10%
Cc1sc(C(=O)NC2COC2)cc1-n1cc(NC(=O)Nc2c(F)cccc2Cl)cn1  remaining activity (RAF1; enzyme activity; inhibitor; 10 µM): 92.6%
CC(C)(C)c1nc(-c2cccc(NS(=O)(=O)c3c(F)cccc3F)c2F)c(-c2ccnc(N)n2)s1  remaining activity (RAF1 Y340D/Y341D; enzyme activity; inhibitor; radiometric; 1 µM): 1%
COc1cc2ncnc(Nc3ccc(Oc4ccccc4)cc3C)c2cc1OC  inhibition (RAF1 Y340D/Y341D; enzyme activity; inhibitor; 1 µM): 27%
CC(C)c1ccc(NC(=O)c2cccs2)c(-c2nc3ccccc3[nH]c2=O)c1  activity vs control (RAF1; enzyme activity; inhibitor; 1 µM): 96%
O=C1NC(=O)c2cc(Nc3ccc(F)cc3)c(Nc3ccc(F)cc3)cc21  remaining signal (RAF1; cell-free assay; 0.5 µM): 81.9%
CNc1cccc2cc(C(=O)Nc3ccc(C(=O)O)cc3)c(=O)[nH]c12  inhibition (RAF1; enzyme activity; inhibitor; 10 µM): 6.9%
N#Cc1ccc(Nc2ccc3[nH]c(=O)[nH]c3c2)c(Cl)c1  remaining binding (RAF1; cell-free assay; competition with immobilised ligand; 1 µM): 68%
COc1cc2c(N3CCN(C(=O)Nc4ccc(OC(C)C)cc4)CC3)ncnc2cc1OCCCN1CCCCC1  remaining signal (RAF1; cell-free assay; 0.5 µM): 96.7%
COc1cc(-c2cc(-c3ccc(N4CCNCC4)cc3)cnc2N)cc(OC)c1OC  inhibition (RAF1; enzyme activity; inhibitor; 0.1 µM): 2%
CNC(=O)Nc1ccc2c(c1)CC[C@@]21OC(=O)N(CC(=O)N(Cc2ccc(F)cc2)[C@@H](C)C(F)(F)F)C1=O  remaining binding (RAF1; cell-free assay; competition with immobilised ligand; 1 µM): 100%
Cc1ccc(Nc2nccc(N(C)c3ccc4c(C)n(C)nc4c3)n2)cc1S(N)(=O)=O  inhibition (RAF1; enzyme activity; inhibitor; 0.3 µM): 77%
Nc1ncnc2occ(-c3ccc(NC(=O)Nc4cc(C(F)(F)F)ccc4F)cc3)c12  remaining signal (RAF1; cell-free assay; inhibitor; 20 µM): 0%
